High-throughput results as filed in PubChem.
This is a sample that favours compounds with a hit; in the whole collection about 2.6% have one here.
SENP8 block-1 – blocks the human protease SENP8; purified SENP8, Z-RLRGG-aminoluciferin cleavage, luminescence; inhibition, % at 10 µM; hit rate 1.2% among 330,000; AID 2540; in the data active means inhibition above about 50%
Target sequence (Q96LD8 whole entry, looked up): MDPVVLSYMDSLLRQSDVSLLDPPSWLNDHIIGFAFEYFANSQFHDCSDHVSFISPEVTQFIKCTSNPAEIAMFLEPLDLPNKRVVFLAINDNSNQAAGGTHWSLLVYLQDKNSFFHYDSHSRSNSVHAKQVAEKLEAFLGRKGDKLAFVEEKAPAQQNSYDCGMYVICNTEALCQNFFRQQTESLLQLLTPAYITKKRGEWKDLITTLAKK
Platelet DG rel – platelet dense granule release activity; human platelet-rich plasma, SFLLRN dense granule ATP release, luminescence; hit rate 0.22% among 300,000; AID 1663; inhibition, %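 (compounds screened at 7.5 µM in platelet-rich plasma)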;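 active means mean replicate score, as percent of positive control, at or above 50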
SENP8 block-2 – SENP8 (human) protease inhibition; Q96LD8; recombinant SENP8, Nedd8 substrate fluorescence; inhibition, % at 20 µM; hit rate 0.64% among 360,000; AID 602440; in the data active means inhibition mostly above about 40%, no sharp cut-off; inactive means mostly below about 27%
SENP7 block – blocks the human protease SENP7 | recombinant SENP7, Z-RLRGG-aminoluciferin luminescence, 40 min | inhibition, % at 5 µM | hit rate 1.5% among 330,000;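 active means inhibition above about 50% at the single test dose, limit read from the data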;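 further: plate controls were DMSO with enzyme for no effect and no enzyme buffer wells for full effect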
SENP6 block – inhibitors of human SENP6 protease; inhibition, % at 10 µM; hit rate 1.8% among 330,000; Recombinant SENP6 catalytic domain, aminoluciferin luminescence; AID 2599; Q9GZR1;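 active means inhibition above about 50% at the single tested dose, limit read from the data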;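 further: plate controls were DMSO wells with enzyme for no effect and DMSO wells lacking enzyme for full effect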
SENP1 inh – blocks the human SENP1 SUMO protease catalytic domain | Q9P0U3 | AID 624204 | hit rate 0.21% among 360,000 | recombinant SENP1 catalytic domain, CyPet-SUMO1-YPet FRET cleavage | inhibition, % at 10 µM;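 active means inhibition at least 30% at 10 µM, raw YFP signal under a set limit, fluorescence ratio 0.5 to 1.5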;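 further: 0% = enzyme with DMSO and 100% = no enzyme wells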
Target sequence (Q9P0U3 419-644 limits assumed): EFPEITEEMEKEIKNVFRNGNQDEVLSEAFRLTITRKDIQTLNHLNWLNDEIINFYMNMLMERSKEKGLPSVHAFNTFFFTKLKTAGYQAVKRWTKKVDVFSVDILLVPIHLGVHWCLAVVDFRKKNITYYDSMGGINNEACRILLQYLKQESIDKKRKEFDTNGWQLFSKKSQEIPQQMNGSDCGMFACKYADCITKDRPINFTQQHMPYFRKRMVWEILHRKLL
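Assay system: hSENP1 catalytic domain, recombinant. Amount: SENP1 enzyme, 20 pM final. Schedule: 50 min reaction, RT, dark. Technique: FRET, CFP and YFP emission. Control set: no-enzyme wells low, DMSO-plus-enzyme wells high control.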
The depositor's hits bear a star.

What do the screens show for `NC(=S)c1cc2ccc(O)cc2oc1=O`?
Platelet DG rel: 11; SENP8 block-2: -416; SENP1 inh: 10

Results for CCc1ccccc1NC(=O)CN(C)C(=O)COC(=O)c1ccco1 ?
SENP8 block-1: -5; SENP8 block-2: 3; SENP7 block: -5; SENP6 block: -17; SENP1 inh: 3

What do the screens show for `Cn1cccc1/C=C1\SC(=S)N(NC(=O)c2ccc(F)cc2)C1=O`?
SENP8 block-1: 7; SENP8 block-2: 52*; SENP7 block: -4; SENP6 block: 1; SENP1 inh: -85

What do the screens show for `CN(Cc1ccccc1)C1CCCN(C(=O)c2ccc(Cl)s2)C1` (stereo not drawn)?
SENP8 block-1: 9; Platelet DG rel: -1; SENP8 block-2: 9; SENP7 block: 0; SENP6 block: -3; SENP1 inh: 2

Results for O=C(Nc1nnc(-c2ccccn2)o1)c1ccc(Br)cc1 ?
SENP8 block-1: 57*; Platelet DG rel: -4; SENP8 block-2: 2; SENP7 block: 63*; SENP6 block: 77*; SENP1 inh: 2

Results for CC(C)C(=O)Nc1ncc2c(n1)CC(c1cccs1)CC2=O (stereo not drawn) ?
SENP8 block-1: -2; Platelet DG rel: 65*; SENP8 block-2: -4; SENP7 block: 4; SENP6 block: -9; SENP1 inh: 2

Results for O=S(=O)(Nc1nc2ccccc2nc1N1CCc2ccccc2C1)c1ccc(Cl)cc1 ?
SENP8 block-1: 0; Platelet DG rel: 11; SENP8 block-2: -235; SENP7 block: 58*; SENP6 block: 37; SENP1 inh: -11

What do the screens show for `Oc1ccc(Br)cc1C=Nc1ccc(Cl)cc1`?
SENP8 block-1: -7; Platelet DG rel: 1; SENP8 block-2: 2; SENP7 block: 4; SENP6 block: -18; SENP1 inh: -21

What do the screens show for `COc1ccc(Cl)cc1NC(=O)C(C)N(C)Cc1ccc(C(F)(F)F)cc1` (stereo not drawn)?
SENP8 block-1: 0; Platelet DG rel: 0; SENP8 block-2: 2; SENP7 block: 4; SENP6 block: -8; SENP1 inh: -3

How did COc1cc(/C=N/n2cnnc2)ccc1OCc1ccc(C)cc1 do in these assays?
SENP8 block-1: -8; Platelet DG rel: 62*; SENP8 block-2: -65; SENP7 block: -5; SENP6 block: -10; SENP1 inh: -1

What do the screens show for `O=[N+]([O-])c1ccc(N=Nc2ccc(O)c3ccccc23)cc1`?
SENP8 block-2: 45*; SENP1 inh: -17

What do the screens show for `O=C(Nc1ncc([N+](=O)[O-])s1)c1ccc2c(c1)OCO2`?
SENP8 block-1: 97*; Platelet DG rel: 80*; SENP8 block-2: 19; SENP7 block: 102*; SENP6 block: 96*; SENP1 inh: -63

How did COc1ccc(-c2nc(-c3cccs3)no2)cc1 do in these assays?
SENP8 block-1: 96*; Platelet DG rel: 32; SENP8 block-2: 27; SENP7 block: 99*; SENP6 block: 99*; SENP1 inh: 2

How did COc1cccc(OCc2cc(C(=O)N3CCN(c4ccccc4OC)CC3)no2)c1 do in these assays?
SENP8 block-1: 0; Platelet DG rel: -2; SENP8 block-2: 1; SENP7 block: -7; SENP6 block: 16; SENP1 inh: 2

What do the screens show for `O=[N+]([O-])c1cccc(S(=O)(=O)/N=C(/Nc2ccccc2)c2ccccc2)c1`?
SENP8 block-1: 9; SENP8 block-2: -3; SENP7 block: -2; SENP6 block: -18; SENP1 inh: 2

Results for CCN1C(=C(C#N)C#N)C=Cc2ccccc21 ?
SENP8 block-1: -3; Platelet DG rel: -1; SENP8 block-2: 14; SENP7 block: -5; SENP6 block: -8; SENP1 inh: 0

Results for O=[N+]([O-])c1cc2oc3c(c2c(C=NCc2ccccc2)c1O)CCCC3 ?
SENP8 block-1: 8; Platelet DG rel: 14; SENP8 block-2: 31; SENP7 block: 4; SENP6 block: 2; SENP1 inh: 46*

Results for Cc1sc2nc(-c3ccc(Br)cc3)oc(=O)c2c1C ?
SENP8 block-1: -7; Platelet DG rel: 7; SENP8 block-2: -24; SENP7 block: 35; SENP6 block: 36; SENP1 inh: -24

What do the screens show for `O=C(O)c1cccc(NC2=C(n3nnc4ccccc43)C(=O)c3ccccc3C2=O)c1`?
SENP8 block-1: 38; Platelet DG rel: -2; SENP8 block-2: 69*; SENP7 block: 24; SENP6 block: -8; SENP1 inh: 1

What do the screens show for `COc1ccc(-n2nc3c(c2NC(=O)CCl)CSC3)cc1`?
SENP8 block-1: -9; Platelet DG rel: 17; SENP8 block-2: 9; SENP7 block: 9; SENP6 block: -2; SENP1 inh: 1

How did COC(=O)CCC(=O)OC1(C)C(=O)C2=CN(CCN3CCOCC3)C(c3ccc(OC)cc3)=CC2=C(Br)C1=O (stereo not drawn) do in these assays?
SENP8 block-1: 23; Platelet DG rel: 7; SENP7 block: 16; SENP6 block: 52*

Results for COc1ccc(-c2nc3c(-c4ccccc4)cnn3cc2C)cc1F ?
SENP8 block-1: 0; Platelet DG rel: -3; SENP8 block-2: 15; SENP7 block: 9; SENP6 block: 16; SENP1 inh: -18

How did CN(C)c1cccc(/C=C(\C#N)c2ccccc2)c1 do in these assays?
SENP8 block-1: 57*; Platelet DG rel: -9; SENP8 block-2: 17; SENP7 block: 37; SENP6 block: 55*; SENP1 inh: -111

How did CCCOc1ccc(NC(=O)CC2Nc3ccccc3NC2=O)cc1 (stereo not drawn) do in these assays?
SENP8 block-1: -10; Platelet DG rel: -1; SENP8 block-2: -15; SENP7 block: -4; SENP6 block: -2; SENP1 inh: -79

How did CC1(C(=O)NS(=O)(=O)c2ccc3c(c2)CCO3)CCN1C(=O)CCC1CCCC1 (stereo not drawn) do in these assays?
SENP8 block-2: 17; SENP1 inh: 0

Results for O=C(c1ccccc1)c1cccc(C(=O)c2ccccc2)c1 ?
SENP8 block-1: -13; SENP8 block-2: 8; SENP7 block: -4; SENP6 block: -2; SENP1 inh: 0

What do the screens show for `CCOC(=O)c1ccccc1NC(=O)/C=C/C(=O)O`?
SENP8 block-1: 1; Platelet DG rel: -14; SENP8 block-2: -176; SENP7 block: -1; SENP6 block: -27; SENP1 inh: 2

What do the screens show for `CC1=NN(c2ccc(C(=O)O)cc2)C(=O)/C1=C\c1ccc(OC(=O)c2cccs2)cc1`?
SENP8 block-1: -4; Platelet DG rel: 8; SENP8 block-2: 61*; SENP7 block: 36; SENP6 block: 8; SENP1 inh: 3

How did CCc1ccc(/C=C2\SC(=S)N(CCCC(=O)N3CCN(C)CC3)C2=O)cc1 do in these assays?
SENP8 block-2: 41*; SENP1 inh: 0

How did COc1ccccc1NC(=O)c1ccc2nc(C)sc2c1 do in these assays?
SENP8 block-1: -7; Platelet DG rel: 0; SENP8 block-2: 4; SENP7 block: 3; SENP6 block: 15; SENP1 inh: -2

What do the screens show for `CCc1ccc2nc(SCC(=O)N3CCCCC3)c(C#N)cc2c1`?
SENP8 block-1: -7; Platelet DG rel: -1; SENP8 block-2: -24; SENP7 block: -2; SENP6 block: -19; SENP1 inh: -2

Results for COC1=CC(=O)c2ccccc2C1=O ?
SENP8 block-1: 51*; SENP8 block-2: -221; SENP7 block: 18; SENP6 block: 56*; SENP1 inh: 2

What do the screens show for `COCC(=O)OC1CCn2c1nc1c2C(=O)C(C)=C(NC(C)=O)C1=O` (stereo not drawn)?
SENP8 block-2: 96*; SENP1 inh: 2
